Screens (PubChem BioAssay)
H69AR growth 86K – growth inhibitors of human H69AR lung tumor cells; AID 598; H69AR lung tumor viability, ATP luminescence, 72 h; hits give low values; 85,000 tested, 6% active; viability, % at 10 µM;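 active = viability at or below 40%; inactive = viability above 40%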;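 note: multidrug resistant small cell line overexpressing MRP-1 efflux transporter; 100% = mean luminescence of untreated control wells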
ERa SRC1 inh – blocks coactivator binding to human estrogen receptor alpha; TR-FRET ER-alpha LBD / SRC-1 peptide, estradiol-bound; 86,000 tested, 1.7% active; inhibition, % at 25.6 µM; in the data active = inhibition above about 50%;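 note: 0% = receptor plus peptide control and 100% = peptide only without receptor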
ERb coact inh – ER-beta (human) coactivator binding inhibition; 86,000 tested, 1.3% active; Q92731; inhibition, % at 25.6 µM; AID 633; TR-FRET ER-beta LBD / SRC1-Cy5 peptide binding; receptor agonist-loaded with 1 µM estradiol;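 active = compounds whose percent inhibition of the receptor-coactivator binding signal exceeds about 50% in the single-dose screen, limit read from the data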;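 note: 0% = receptor plus peptide wells without compound and 100% = peptide-only wells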
Target sequence (Q92731 whole entry, looked up, the tested form may be a part): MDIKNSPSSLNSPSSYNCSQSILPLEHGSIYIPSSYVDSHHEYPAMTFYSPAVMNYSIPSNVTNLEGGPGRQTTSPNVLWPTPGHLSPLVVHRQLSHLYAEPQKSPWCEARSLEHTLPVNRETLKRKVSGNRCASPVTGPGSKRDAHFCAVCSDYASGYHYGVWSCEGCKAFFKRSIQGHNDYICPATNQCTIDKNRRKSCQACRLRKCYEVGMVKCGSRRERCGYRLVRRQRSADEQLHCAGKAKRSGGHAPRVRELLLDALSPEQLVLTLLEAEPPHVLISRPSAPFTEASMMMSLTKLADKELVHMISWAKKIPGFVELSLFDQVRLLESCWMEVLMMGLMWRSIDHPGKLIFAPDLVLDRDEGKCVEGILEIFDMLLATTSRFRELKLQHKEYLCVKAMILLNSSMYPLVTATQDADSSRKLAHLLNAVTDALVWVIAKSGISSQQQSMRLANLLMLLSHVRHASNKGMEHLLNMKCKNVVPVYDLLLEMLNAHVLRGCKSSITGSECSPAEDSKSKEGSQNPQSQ
ERa SRC1 pot – ER-alpha (human) coactivator binding potentiation; 86,000 tested, 1.3% active; TR-FRET ERalpha-LBD/SRC-Cy5 coactivator binding, 2 h; 100 = basal binding, no effect; P03372; AID 639; coactivator binding (% of control), % at 25.6 µM; in the data active = activity above about 200%;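 note: binding measured in presence of low estradiol as agonist stimulus; 0% = peptide alone without receptor and 100% = receptor with peptide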
Fibroblast inh – blocks proliferation of human lung fibroblasts; 85,000 tested, 1.1% active; LL 47 human lung fibroblast viability, ATP luminescence; hits give low values; viability, % at 10 µM;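 active = viability at or below 50% in the single dose screen; inactive = viability above 50%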;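 note: compound exposure lasted 72 h before the ATP readout; 100% = median luminescence of untreated cell-only wells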
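Test system: LL 47 human lung fibroblasts / Incubation: 72 h compound exposure at 37 °C after overnight plating / Technique: luminescent ATP detection, CellTiter-Glo / Compound dosing: 0.1% DMSO in all compound wells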
HUVEC inhibit – blocks proliferation of human endothelial cells. AID 648. viability, % at 10 µM (by protocol). 86,000 tested, 1.1% active. HUVEC proliferation, CellTiter-Glo luminescence, 72 h; hits give low values;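 active = viability at or below 30%; inactive = viability above 30%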;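 note: 100% = median luminescence of DMSO-only cell control wells on each plate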
* = called active by the depositor; . = no result shown; [ ] = remark or other dose. A selection: hits, their analogues and other compounds. The true share with any hit is near 9.2%.

SMILES	H69AR growth 86K	ERa SRC1 inh	ERb coact inh	ERa SRC1 pot	Fibroblast inh	HUVEC inhibit
O=C(Cn1ncc2c(=O)oc3ccccc3c21)NCCN1CCN(c2ccccc2F)CC1	91.3	-1.5	-12.0	117.5	109.6	95.1
Cc1ccc(S(=O)(=O)N2CCN(c3ccc(S(=O)(=O)N4CCOCC4)cn3)CC2)cc1	82.3	-14.8	31.3	345.9*[fluorescence artefact?]	90.3	83.4
CCOC(=O)c1cccc(NC(=O)CS(=O)(=O)Cc2nc(-c3cccc(OC)c3)oc2C)c1	72.3	11.1	4.8	128.7	90.5	72.9
CCOC(=O)c1ccc(N=CC2=C(O)CC(c3ccco3)CC2=O)cc1 (configuration not stated)	93.3	6.0	19.6	91.7	.	92.0
O=C1NC(NS(=O)(=O)c2ccc(Cl)cc2)(C(F)(F)F)C(=O)N1Cc1cccnc1 (configuration not stated)	95.3	.	.	.	99.3	84.3
C=C(C)CSc1nnc([C@@H](NC(=O)OC(C)(C)C)C(C)CC)o1 (some centres not stated)	96.0	5.2	-2.0	127.1	98.5	101.1
O=S(NC1CCCCC1)C12CC3CC(CC(C3)C1)C2 (configuration not stated)	92.3	-3.7	-7.9	113.0	99.3	97.5
COc1ccc(CC(=O)N2CCC(Nc3nc4ccccc4n3Cc3ccc(F)cc3)CC2)cc1	21.3*	-7.7	-4.8	99.2	89.2	70.7
CCc1nc(SCC(=O)c2cccs2)c2oc3ccccc3c2n1	87.0	-5.0	-9.0	223.9*	99.8	104.4
CCOc1nc(C)ccc1-c1noc(C)n1	92.5	-5.0	-9.0	110.2	107.5	96.0
CCOC(=O)c1ccc2nc(NC(=O)c3cccs3)sc2c1	37.9*	78.4*[fluorescence artefact?]	53.8*[fluorescence artefact?]	105.9	88.1	75.2
Cc1cc(S(=O)(=O)N(Cc2ccccc2)Cc2ccc(N(C)C)cc2)ccc1-n1cnnn1	88.8	14.0	13.6	210.7*	91.4	71.1
Cn1c(-c2sc3ccccc3c2Cl)n[nH]c1=S	83.3	-6.0	-6.4	74.1	98.5	43.3
Nc1ccc(C(=O)Nc2nc3ccccc3s2)cc1	70.0	-9.1	-3.1	117.1	99.0	89.3
O=C(NCc1ccco1)c1ccc(S(=O)(=O)N2CCCc3ccccc32)cc1	31.0*	3.6	1.3	92.2	92.1	83.7
CS(=O)(=O)N1CCN(c2nc3ccccc3s2)CC1	106.4	-1.5	-10.0	145.0	.	101.8
N#Cc1c(-c2ccco2)cc(-c2ccccn2)nc1N	35.1*	78.0*[fluorescence artefact?]	63.1*[fluorescence artefact?]	28.0	88.3	85.7
CCC1C(=O)Nc2nc(-c3ccccc3)c(-c3ccccc3)n2N=C1C (configuration not stated)	50.6	-2.9	1.6	96.6	90.2	101.0
COc1ccc2c(=O)c3c(=O)n(Cc4ccco4)c(-c4ccco4)nc3oc2c1	71.3	75.2*[fluorescence artefact?]	60.3*	48.8	112.2	85.5
CCCCNC(=O)c1sc2nc(C)cc(COC)c2c1-n1cccc1	35.2*	-11.2	-7.7	106.0	100.7	98.5
COCCCN=C(c1ccco1)n1c(=S)nc(-c2ccco2)n(CCCOC)c1=S	88.1	7.9	11.7	64.7	107.3	84.7
O=S(=O)(c1ccc(N2CCCC2)cc1)C(F)(F)F	83.9	-15.4	-1.2	93.5	97.2	100.2
Cc1ccc(N2CC(C(=O)Nc3ccccn3)CC2=O)cc1 (configuration not stated)	93.1	5.4	62.5*[fluorescence artefact?]	92.7	98.2	108.9
Cc1ccccc1CN(c1ccc(C(=O)N2CCc3ccccc3C2)cc1)S(C)(=O)=O	79.8	-1.0	3.4	86.1	93.6	100.6
C=C(C)COc1ccc(-c2nc(N)ncc2-c2ccc(OC)cc2)c(O)c1	10.1*	2.3	2.0	69.3	93.3	98.6
SMILES	H69AR growth 86K	ERa SRC1 inh	ERb coact inh	ERa SRC1 pot	Fibroblast inh	HUVEC inhibit
Cc1ccc(NC(=O)C2CCN(S(=O)(=O)c3cccs3)CC2)cc1C	87.6	-3.6	-8.2	90.6	105.0	100.5
COc1ccc(CNC(=O)Nc2ccc(C)cc2)cc1	98.2	15.0	10.3	114.3	108.2	100.5
N#Cc1c(NC(=O)CCC(=O)O)sc2c1CCCC2	97.6	-19.9	-12.1	97.1	92.1	103.8
O=C(NCCN1CCOCC1)C1CCC(CNS(=O)(=O)c2ccc(Cl)cc2)CC1 (configuration not stated)	92.4	-11.5	-3.3	103.1	89.4	96.8
COc1ccc(-c2[nH]ncc2Oc2ccccc2OC)c(O)c1	38.6*	-10.0	-8.4	97.5	100.7	97.9
CC(C)OCCCNC(=O)c1c(N)n(/N=C/c2ccccn2)c2nc3ccccc3nc12	22.6*	-8.5	-16.7	115.1	101.9	75.5
Cc1ccc(-c2cc(-c3ccccc3)c(C#N)c(N)n2)o1	105.2	23.7	22.4	46.6	85.3	85.4
CC(=O)Nc1ccc(S(=O)(=O)N(c2cccnc2)S(=O)(=O)c2ccc(NC(C)=O)cc2)cc1	100.1	0.4	9.6	97.5	.	81.8
CC(Nc1nc(N2CCN(S(C)(=O)=O)CC2)nc2ccccc12)c1ccccc1 (configuration not stated)	81.9	4.0	-6.4	102.7	78.7	13.7*
COc1cccc(-c2cc(C(=O)O)[nH]n2)c1	101.2	6.3	-7.5	100.3	98.6	93.8
CCOc1ccccc1-c1nc(-c2ccc(NC(=O)Cc3ccc(OC)cc3)cc2)no1	10.6*	42.8	50.2*[fluorescence artefact?]	287.1*[fluorescence artefact?]	65.2	19.7*
CN(c1cccc(Cl)c1)S(=O)(=O)c1cccc(C(=O)NC2=NCCS2)c1	39.8*	21.3	6.1	95.1	100.5	89.2
O=S1(=O)C=C(SCCN2CCCCC2)c2ccccc21	62.3	-10.6	-2.2	113.2	83.1	97.0
O=C(Nc1ccc(-n2nncc2-c2ccco2)cc1)c1cc2ccccc2oc1=O	.	69.5*	65.2*[fluorescence artefact?]	185.9	54.4	77.9
CC(C)NS(=O)(=O)c1ccc(OCC(=O)Nc2ccc(F)cc2F)cc1	115.8	-0.6	-4.4	101.4	105.7	96.8
COc1ccc(NC(=O)Cc2nn(C)c(=O)c3ccccc23)c2ncccc12	84.5	-5.0	17.2	216.6*	93.1	110.8
CCOC(=O)Cc1cc(=O)n2[nH]c(-c3ccc(Cl)cc3)cc2n1	95.4	14.2	7.0	89.2	90.2	72.7
O=C1NCCCC2c3cc(O)c4ccccc4c3OC12N1CCCCC1 (configuration not stated)	19.9*	43.0	54.5*	37.1	105.7	3.4*
COc1ccc(-n2ncc3c(N4CCC(C)CC4)ncnc32)cc1	60.9	0.4	-8.6	92.7	101.1	83.1
CCC(Sc1nc2n[nH]c(C)c2c(=N)n1-c1ccc(C)c(Cl)c1)C(=O)N1CCOCC1 (configuration not stated)	25.6*	-14.6	0.3	121.7	75.1	57.8
